Assay results: ChEMBL document CHEMBL4689842, “EUbOPEN Chemogenomics Library wave 1” (2021)
Values joined by “and” are separate entries in the source; they are usually repeats but may differ in a detail not shown here. Equal values may be shown once.

Tested on: Fibroblast
Assay: Multiplex assay against human fibroblast
Type: toxicity, cell-based
Outline: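 Four dyes were applied at seeding to live cells: Hoechst33342, BioTracker Green Microtubule Cytoskeleton Dye, MitoTracker Red and Annexin V Alexa Fluor 680. Imaging after compound addition used a CQ1 microscope at 37°C and 5% CO2. CellPathfinder machine-learning gating then sorted cells into Hoechst high-intensity objects or normal cells, normal cells into healthy, pyknosed or fragmented nuclei, and pyknosed cells into mitotic or apoptotic, with tubulin, mitochondrial-mass and membrane-permeability phenotypes given as per cents of healthy-nucleus cells.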

[1] = 12 h, 1 µM, compound concentration 1 uM, replicate 1
[2] = 12 h, 1 µM, compound concentration 1 uM, replicate 2
[3] = 24 h, 1 µM, compound concentration 1 uM, replicate 1
[4] = 24 h, 1 µM, compound concentration 1 uM, replicate 2
[5] = 12 h, 10 µM, compound concentration 10 uM, replicate 1
[6] = 12 h, 10 µM, compound concentration 10 uM, replicate 2
[7] = 24 h, 10 µM, compound concentration 10 uM, replicate 1
[8] = 24 h, 10 µM, compound concentration 10 uM, replicate 2
[9] = 48 h, 1 µM, compound concentration 1 uM, replicate 1
[10] = 48 h, 1 µM, compound concentration 1 uM, replicate 2
[11] = 48 h, 10 µM, compound concentration 10 uM, replicate 1
[12] = 48 h, 10 µM, compound concentration 10 uM, replicate 2

## CN1CCN(Cc2cc(NC(=O)c3ccc4c(c3)CN(c3ccccc3)CC4)cc(C(F)(F)F)c2)CC1
[1]
  Population Apoptotic (%): 72% and 64%
  Population Fragmented Nuclei (%): 42% and 27%
  Population Healthy Nuclei (%): 43% and 53%
  Population Hoechst High Intensity Objects (%): 27% and 18%
  Population Membrane Permeable-Phenotype (%): 4% and 12%
  Population Mitochondria Different-Phenotype (%): 6% and 7%
  Population Mitotic Cells (%): 27% and 35%
  Population Normal (%): 72% and 81%
  Population Pyknosed Nuclei (%): 14% and 19%
  Population Tubulin-Different-Phenotype (%): 30% and 14%
  Total Cell Count: 315 and 180
[2]
  Population Apoptotic (%): 75% and 40%
  Population Fragmented Nuclei (%): 55% and 53%
  Population Healthy Nuclei (%): 37% and 39%
  Population Hoechst High Intensity Objects (%): 36% and 35%
  Population Mitochondria Different-Phenotype (%): 13% and 31%
  Population Mitotic Cells (%): 25% and 60%
  Population Normal (%): 63% and 64%
  Population Pyknosed Nuclei (%): 6%
  Total Cell Count: 92 and 114
[3]
  Population Apoptotic (%): 74% and 57%
  Population Fragmented Nuclei (%): 33% and 27%
  Population Healthy Nuclei (%): 52% and 58%
  Population Hoechst High Intensity Objects (%): 41% and 15%
  Population Membrane Permeable-Phenotype (%): 6% and 4%
  Population Mitochondria Different-Phenotype (%): 25% and 10%
  Population Mitotic Cells (%): 25% and 42%
  Population Normal (%): 58% and 84%
  Population Pyknosed Nuclei (%): 14% and 13%
  Total Cell Count: 365 and 178
[4]
  Population Apoptotic (%): 100% and 40%
  Population Fragmented Nuclei (%): 57% and 61%
  Population Healthy Nuclei (%): 33% and 32%
  Population Hoechst High Intensity Objects (%): 39% and 37%
  Population Membrane Permeable-Phenotype (%): 21% and 12%
  Population Mitochondria Different-Phenotype (%): 15% and 16%
  Population Normal (%): 60% and 62%
  Population Pyknosed Nuclei (%): 8% and 6%
  Population Tubulin-Different-Phenotype (%): 21% and 48%
  Total Cell Count: 93 and 124

## COc1cc(Nc2nccc(-c3cnn4nc(OC)ccc34)n2)cc(C(F)(F)F)c1
[1]
  Population Apoptotic (%): 42%
  Population Fragmented Nuclei (%): 22%
  Population Healthy Nuclei (%): 47%
  Population Hoechst High Intensity Objects (%): 21%
  Population Membrane Permeable-Phenotype (%): 25%
  Population Mitochondria Different-Phenotype (%): 6%
  Population Mitotic Cells (%): 57%
  Population Normal (%): 78%
  Population Pyknosed Nuclei (%): 30%
  Population Tubulin-Different-Phenotype (%): 43%
  Total Cell Count: 87
[2]
  Population Apoptotic (%): 50%
  Population Fragmented Nuclei (%): 8%
  Population Healthy Nuclei (%): 86%
  Population Hoechst High Intensity Objects (%): 3%
  Population Membrane Permeable-Phenotype (%): 2%
  Population Mitochondria Different-Phenotype (%): 16%
  Population Mitotic Cells (%): 50%
  Population Normal (%): 96%
  Population Pyknosed Nuclei (%): 5%
  Population Tubulin-Different-Phenotype (%): 16%
  Total Cell Count: 44
[5]
  Population Apoptotic (%): 57%
  Population Fragmented Nuclei (%): 66%
  Population Healthy Nuclei (%): 15%
  Population Hoechst High Intensity Objects (%): 48%
  Population Membrane Permeable-Phenotype (%): 13%
  Population Mitochondria Different-Phenotype (%): 13%
  Population Mitotic Cells (%): 42%
  Population Normal (%): 51%
  Population Pyknosed Nuclei (%): 17%
  Population Tubulin-Different-Phenotype (%): 47%
  Total Cell Count: 283
[6]
  Population Apoptotic (%): 33%
  Population Fragmented Nuclei (%): 27%
  Population Healthy Nuclei (%): 61%
  Population Hoechst High Intensity Objects (%): 34%
  Population Membrane Permeable-Phenotype (%): 3%
  Population Mitochondria Different-Phenotype (%): 6%
  Population Mitotic Cells (%): 66%
  Population Normal (%): 65%
  Population Pyknosed Nuclei (%): 11%
  Population Tubulin-Different-Phenotype (%): 15%
  Total Cell Count: 82
[3]
  Population Apoptotic (%): 75%
  Population Fragmented Nuclei (%): 22%
  Population Healthy Nuclei (%): 50%
  Population Hoechst High Intensity Objects (%): 19%
  Population Membrane Permeable-Phenotype (%): 8%
  Population Mitochondria Different-Phenotype (%): 10%
  Population Mitotic Cells (%): 25%
  Population Normal (%): 80%
  Population Pyknosed Nuclei (%): 27%
  Population Tubulin-Different-Phenotype (%): 32%
  Total Cell Count: 92
[4]
  Population Apoptotic (%): 45%
  Population Fragmented Nuclei (%): 10%
  Population Healthy Nuclei (%): 77%
  Population Hoechst High Intensity Objects (%): 2%
  Population Membrane Permeable-Phenotype (%): 4%
  Population Mitotic Cells (%): 54%
  Population Normal (%): 97%
  Population Pyknosed Nuclei (%): 12%
  Population Tubulin-Different-Phenotype (%): 19%
  Total Cell Count: 43
[7]
  Population Apoptotic (%): 46%
  Population Fragmented Nuclei (%): 57%
  Population Healthy Nuclei (%): 21%
  Population Hoechst High Intensity Objects (%): 54%
  Population Membrane Permeable-Phenotype (%): 23%
  Population Mitochondria Different-Phenotype (%): 11%
  Population Mitotic Cells (%): 53%
  Population Normal (%): 45%
  Population Pyknosed Nuclei (%): 21%
  Population Tubulin-Different-Phenotype (%): 42%
  Total Cell Count: 273
[8]
  Population Apoptotic (%): 50%
  Population Fragmented Nuclei (%): 26%
  Population Healthy Nuclei (%): 56%
  Population Hoechst High Intensity Objects (%): 29%
  Population Membrane Permeable-Phenotype (%): 0%
  Population Mitochondria Different-Phenotype (%): 23%
  Population Mitotic Cells (%): 50%
  Population Normal (%): 70%
  Population Pyknosed Nuclei (%): 17%
  Population Tubulin-Different-Phenotype (%): 11%
  Total Cell Count: 90
[9]
  Population Apoptotic (%): 64%
  Population Fragmented Nuclei (%): 32%
  Population Healthy Nuclei (%): 50%
  Population Hoechst High Intensity Objects (%): 11%
  Population Mitochondria Different-Phenotype (%): 0%
  Population Mitotic Cells (%): 35%
  Population Normal (%): 88%
  Population Pyknosed Nuclei (%): 17%
  Population Tubulin-Different-Phenotype (%): 21%
  Total Cell Count: 92
[10]
  Population Apoptotic (%): 66%
  Population Fragmented Nuclei (%): 39%
  Population Healthy Nuclei (%): 56%
  Population Hoechst High Intensity Objects (%): 10%
  Population Membrane Permeable-Phenotype (%): 17%
  Population Mitochondria Different-Phenotype (%): 4%
  Population Mitotic Cells (%): 33%
  Population Normal (%): 89%
  Population Pyknosed Nuclei (%): 4%
  Population Tubulin-Different-Phenotype (%): 29%
  Total Cell Count: 82
[11]
  Population Apoptotic (%): 69%
  Population Fragmented Nuclei (%): 69%
  Population Healthy Nuclei (%): 21%
  Population Hoechst High Intensity Objects (%): 51%
  Population Membrane Permeable-Phenotype (%): 10%
  Population Mitochondria Different-Phenotype (%): 6%
  Population Mitotic Cells (%): 30%
  Population Normal (%): 48%
  Population Pyknosed Nuclei (%): 9%
  Population Tubulin-Different-Phenotype (%): 56%
  Total Cell Count: 291
[12]
  Population Apoptotic (%): 50%
  Population Fragmented Nuclei (%): 39%
  Population Healthy Nuclei (%): 59%
  Population Hoechst High Intensity Objects (%): 26%
  Population Membrane Permeable-Phenotype (%): 4%
  Population Mitochondria Different-Phenotype (%): 8%
  Population Mitotic Cells (%): 50%
  Population Normal (%): 73%
  Population Pyknosed Nuclei (%): 1%
  Population Tubulin-Different-Phenotype (%): 40%
  Total Cell Count: 205
